Screening results from PubChem BioAssay.
T cell modulator – modulates CD8 T cell binding to vesicles | 2C CD8+ T cell-vesicle binding, flow cytometry; hits give low values | response (vesicle binding), % at 7 µM | hit rate 0.068% among 330,000 | AID 2052;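 active = response, share of CD8 T cells binding vesicles, and their 90th percentile fluorescence all below set limits, cut at about 80% in these data, passing the limit was not always enough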;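 also: values below 100% mean blocked vesicle binding to the CD8+ T cells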
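Assay system – 2C mouse CD8+ T cells · Also added – QL9-loaded Drosophila micro-vesicles · Timing – Cell–vesicle co-incubation 1.5 h at 37 °C, staining 20 min on ice · Signal – flow cytometry of vesicle-bound cells · Measure – percent CD8+ FL2 mean versus row control · Controls – Peptide-free naked vesicles (low) and QL9 vesicles with 0.7% DMSO vehicle (high)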
NTR1 agonist – agonists of human neurotensin receptor NTR1; hit rate 0.17% among 330,000; AID 493036; activation, % at 20 µM; NTR1-U2OS beta-arrestin-GFP spot imaging, agonist mode; P30989;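 active = activation at or above 40% of the spot to cytoplasm intensity ratio, with at least 20 cells analyzed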;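 also: 0% = DMSO without peptide and 100% = 100 nM NTR1 peptide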
Target sequence (P30989 whole entry, looked up): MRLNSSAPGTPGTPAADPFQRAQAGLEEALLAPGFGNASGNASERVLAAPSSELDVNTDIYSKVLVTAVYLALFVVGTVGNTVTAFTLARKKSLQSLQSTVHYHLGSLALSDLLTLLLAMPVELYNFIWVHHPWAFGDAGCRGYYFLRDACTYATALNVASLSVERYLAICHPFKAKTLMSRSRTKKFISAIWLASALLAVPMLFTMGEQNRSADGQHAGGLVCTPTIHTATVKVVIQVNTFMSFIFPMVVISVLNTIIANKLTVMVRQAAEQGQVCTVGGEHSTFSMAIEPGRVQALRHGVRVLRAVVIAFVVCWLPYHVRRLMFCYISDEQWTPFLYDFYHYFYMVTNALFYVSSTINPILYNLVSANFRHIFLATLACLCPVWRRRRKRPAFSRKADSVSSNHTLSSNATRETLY
Xi reactivation – reactivates the inactive X chromosome in mouse fibroblasts; XiGFP mouse fibroblasts, % GFP-positive cells imaging, 3 d; cells co-treated with 5-aza-dC sensitizer; scaled so ellipticine positive control = 100%; activation, % at 7.58 µM; hit rate 0.055% among 360,000;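 active = mean normalized replicate activation at least 10% and every replicate at or above 10%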;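 also: 0% = median of on-plate neutral control wells and 100% = ellipticine 6 µM median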
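material = 68-5-11 XiGFP fibroblast line | medium = DMEM plus 5-aza-dC sensitizer | schedule = 3 days compound exposure | benchmarks = positive control ellipticine, 6 µM final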
Arr AP2 block – inhibitors of human beta-arrestin and AP2 interaction | inhibition, % at 10 µM | hit rate 0.31% among 340,000 | AID 504490 | FITC-arrestin peptide / GST-AP2 beads, flow cytometry; AP2 beta2 appendage carries R879A mutation;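 active = inhibition above a set limit, near 3 SD of compounds lacking own fluorescence, cut at about 54% in these data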;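 also: plate controls were DMSO wells for no effect and 5 µM unlabelled arrestin peptide for full effect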
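System: GST-tagged AP2 beta2-adaptin appendage (R879A) on 4 µm glutathione beads / Reagent: FITC-arrestin peptide, 50 nM / Detection: HyperCyt-sampled flow cytometry, FL1 channel, ex 488/em 535 nm / Timing: 12 min plus 1 h, RT / Buffer or medium: PBS plus Tween 20 (0.05%) and BSA (0.1%)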
V-ATPase pH – alters yeast V-ATPase proton transport; S. cerevisiae, pHLuorin cytosolic pH fluorescence; AID 504577; response, % at 10 µM; hit rate 0.37% among 350,000; in the data active = response mostly above about 7.3%, no sharp cut-off; inactive = mostly below about 5.4%; also: actives read high
beta cell repl – inducers of beta-cell replication in MIN6 cells | MIN6 cells proliferation, ATPlite luminescence, 48 h; cells starved in 0.2% serum; 100% = growth in 10% serum | proliferation, % at 10 µM | hit rate 0.29% among 330,000 | AID 2380;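 active = compounds whose signal lies at least 3.5 SD above the mean of all wells on their plate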;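 also: 0% = DMSO-treated cells in low-serum medium and 100% = 10% serum control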
VATPase regulator – modulates yeast V-ATPase proton transport; response, % at 10 µM; AID 602197; S. cerevisiae pHLuorin cytosolic pH; shares compounds with V-ATPase pH; hit rate 2% among 980; in the data active = response above about 24%;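 also: plate controls were vehicle wells for no effect and positive control wells for full effect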
Active calls of the source: *; i = inactive; . = not tested or not shown. Most compounds without a hit are left out; they make up all but 0.89% or so of the library.

SMILES	T cell modulator	NTR1 agonist	Xi reactivation	Arr AP2 block	V-ATPase pH	beta cell repl	VATPase regulator
COc1cccc(N2C(=O)c3ccncc3C2=O)c1	293.7	-0.5	.	36.9	12.2*	-2.0	-1.2
Cc1ccc(S(=O)(=O)N(C)C[C@@H]2Oc3ccc(NC(=O)Nc4c(C)noc4C)cc3CC(=O)N([C@@H](C)CO)C[C@@H]2C)cc1	.	.	0.0	.	.	.	.
CC(=O)Nc1ccc(S(=O)(=O)N2CCN(S(=O)(=O)c3ccc(NC(C)=O)cc3)CC2)cc1	200.7	-1.6	0.0	-4.8	2.5	-2.4	.
COc1cc(NC(=O)C2CCCN2S(=O)(=O)c2ccc3c(c2)CC(C)N3C(C)=O)cc(OC)c1 (centres undefined)	412.6	0.0	0.0	-2.1	8.5*	-4.0	-0.4
C=CCn1c(SCC(=O)Nc2ccc(C(=O)O)cc2)nc2sc(C)c(C)c2c1=O	344.1	0.5	0.0	36.9	0.2	4.1	.
Cn1c2ccc(F)cc2c2nnc(SCC(=O)Nc3cccc(O)c3)nc21	155.8	3.0	0.1	-2.6	10.8*	-3.1	-0.6
N#CC1=C(N)Oc2c(ccc3cccnc23)C1c1cccnc1 (centres undefined)	327.1	-0.4	.	15.2	9.7*	-5.5	-0.5
C[C@@H]1CN([C@@H](C)CO)C(=O)Cc2cc(NC(=O)Cc3cn(C)c4ccccc34)ccc2O[C@H]1CN(C)Cc1ccccc1	.	.	0.1	.	.	.	.
COc1ccc2c3c(n(C)c2c1)[C@H](CO)N(C(=O)Nc1ccc(F)cc1)CC31CCN(S(=O)(=O)c2cccs2)CC1	.	.	0.2	.	.	.	.
CCCN(C)C[C@H]1Oc2cc(C#CC3CCCC3)ccc2S(=O)(=O)N([C@H](C)CO)C[C@H]1C	.	.	0.0	.	.	.	.
CCCNC(=O)COC(=O)CCC(=O)c1ccc(F)cc1	399.1	3.1	.	9.0	-7.6	-3.1	-1.2
Cn1c2ccccc2c2nnc(SCC(=O)Nc3cccc(C(=O)O)c3)nc21	i	0.0	0.1	-9.3	6.0	0.4	.
CN1/C(=C\C(=S)NC(=O)c2cccc(Br)c2)C(C)(C)c2ccccc21	455.0	-0.6	0.0	40.8	-0.6	-7.0	.
CC(/C=C/C=C/c1ccccc1)=N\NC(=O)c1cccnc1	578.2	-1.3	1.0	40.9	-1.8	-3.1	.
C=CCn1c(SCC(=O)Nc2cc(C)ccc2OC)nnc1-c1ccco1	189.5	2.1	.	-0.6	10.8*	2.4	0.2
Cc1cccc(C(=O)N(NC(=O)Oc2ccccc2)C(C)(C)C)c1	157.4	0.8	0.0	9.6	6.9*	0.0	-3.6
COc1cccc(OCC(=O)NNC(=O)Cc2cccs2)c1	904.9	1.5	0.1	-14.5	14.0*	-1.6	-0.4
N#Cc1c(C(F)(F)F)cc(-c2cccs2)nc1SCc1cccnc1	400.3	7.4	.	22.9	7.7*	-1.2	-26.6
C#CCNC(=O)C1=C[C@H](C(C)(C)C)C[C@H](OCCCCO)O1	242.2	1.2	0.6	19.3	15.7*	1.5	1.7
Cn1c(=O)oc2cc(S(=O)(=O)Nc3ccc(F)cc3)ccc21	334.6	-1.4	0.0	-1.7	7.4*	-1.9	1.0
COc1ccc2c3c([nH]c2c1)[C@H](CO)N(CC1CC1)CC31CN(C(=O)c2ccccc2F)C1	.	.	0.3	.	.	.	.
CCCNC(=O)Nc1ccc2c(c1)OC[C@H](C)N(S(C)(=O)=O)C[C@@H](C)[C@@H](OC)CN(C)C2=O	.	.	0.1	.	.	.	.
COc1ccc2c3c([nH]c2c1)[C@@H](CO)N(C(=O)C1CCCC1)CC31CCN(C)CC1	.	.	0.3	.	.	.	.
C[C@H](CO)N1C[C@H](C)[C@H](CN(C)S(=O)(=O)c2ccc(C#N)cc2)OCc2cnnn2CCCC1=O	.	.	-0.3	.	-0.1	.	.
O=C(NCCCN1CCN(CCCNC(=O)c2ccc(F)cc2)CC1)c1ccc(F)cc1	347.3	-0.1	.	-11.2	-1.0	0.6	1.1
SMILES	T cell modulator	NTR1 agonist	Xi reactivation	Arr AP2 block	V-ATPase pH	beta cell repl	VATPase regulator
CCOC(=O)c1ccc(NC(=O)CSc2nc(N3CCOCC3)nc(N3CCOCC3)n2)cc1	344.3	0.0	0.1	-5.0	-2.5	-0.5	.
CCOC(=O)/C(C#N)=C1\C(=O)N(Cc2ccccc2)c2ccccc21	838.5	0.4	0.1	16.0	10.4*	-4.3	6.5
Cc1cc(C(=O)CS(=O)(=O)c2ccccc2)cc(C)c1O	255.9	0.7	0.0	6.5	0.5	-3.8	.
CC(=O)NCCSC(=O)c1ccc(F)cc1	349.1	-0.5	.	3.4	-2.3	-1.5	0.2
Cc1nn(CC#N)c(=O)n1-c1ccc(Cl)cc1	164.8	1.1	-0.1	4.7	1.4	-0.3	-3.7
CCOC(=O)C1=C(COC(=O)c2c(OC)cccc2OC)NC(=O)NC1C (centres undefined)	569.6	0.2	0.3	-1.6	-1.1	-0.8	.
Cc1cccc(-c2ccc([C@H]3[C@@H](CO)N4C(=O)CN(S(=O)(=O)c5cccc(F)c5)C[C@@H]34)cc2)c1	.	.	0.3	.	.	.	.
CC(=O)Nc1ccc(NC(=O)c2ccc(NS(=O)(=O)c3cc(C(C)(C)C)cc(C)c3C)cc2)cc1	675.6	3.3	-0.1	1.4	10.9*	-2.5	2.0
COCCNC(=O)C[C@@H]1C[C@H]2c3cc(NC(=O)Nc4ccccc4)ccc3O[C@H]2[C@H](CO)O1	.	.	0.0	.	.	.	.
O=C(C[C@@H]1CC[C@@H](NC(=O)C2CCOCC2)[C@@H](CO)O1)NCc1ccccc1Cl	.	.	0.0	.	.	.	.
O=C(NCc1ccccc1)NC1(C(=O)N2CCN(c3ncccn3)CC2)CCCCC1	264.2	3.8	.	-1.0	-2.3	-1.4	.
CC(C)NC(=O)N(C)C[C@H]1Oc2cc(C#Cc3ccc(F)cc3)ccc2S(=O)(=O)N([C@H](C)CO)C[C@@H]1C	.	.	-0.3	.	.	.	.
CCCC(=O)N1CC2(C1)CN(C(=O)C1CCCC1)[C@H](CO)c1[nH]c3cc(OC)ccc3c12	.	.	0.4	.	.	.	.
O=C(CN1CCCCC1)N1CCc2ccccc21	443.5	-0.7	9.9	1.9	-1.8	-3.7	.
C[C@H]1CN([C@@H](C)CO)C(=O)c2cccc(NC(=O)Nc3ccc(C(F)(F)F)cc3)c2O[C@H]1CN(C)Cc1ccc2c(c1)OCO2	.	.	-0.3	.	.	.	.
CN1/C(=C\C(=S)NC(=O)c2ccc([N+](=O)[O-])cc2)C(C)(C)c2ccccc21	312.5	0.8	0.0	5.8	13.4*	-4.8	0.1
CCCC#Cc1ccc2c(c1)O[C@@H](CN(C)C(=O)C1CC1)[C@H](C)CN([C@H](C)CO)S2(=O)=O	.	.	-0.3	.	.	.	.
O=C(N[C@@H](Cc1ccccc1)C(=O)NCCc1c[nH]c2ccccc12)c1ccco1	415.3	3.9	0.2	16.3	12.9*	0.9	-0.8
Cc1ccc(-c2nn3nnnc3c3ccccc23)cc1C	520.1	0.7	.	-3.7	7.7*	1.1	-1.9
O=C(CSc1n[nH]c(=O)[nH]c1=O)Nc1c(Cl)cc(Cl)cc1Cl	132.6	-1.4	0.1	19.2	12.6*	-1.3	-0.7
C[C@@H]1CCCCO[C@H](CN(C)S(=O)(=O)c2cn(C)cn2)[C@@H](C)CN([C@@H](C)CO)C(=O)c2cc(NS(=O)(=O)c3ccccc3)ccc2O1	.	.	-0.2	.	.	.	.
